From ChEMBL document CHEMBL1145212, “Fluorinated diaryl sulfides as serotonin transporter ligands: synthesis, structure-activity relationship study, and in vivo evaluation of fluorine-18-labeled compounds as PET imaging agents” (J Med Chem, 2005)

Key:
Rattus norvegicus [1] = assay: Biodistribution of [18F]AFM in rat cerebellum at 90 min postinjection in vivo; assay type: ADME, organism-based; conditions: 1.5 h
Method in brief: (§1)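 Male Sprague-Dawley rats, three per group, received ~20 µCi of the F-18 radioligand in saline by tail-vein injection. Rats were anesthetized with CO2 and decapitated at 10, 30, 60, 90 or 120 min. Blood and brain regions were weighed and gamma-counted. %ID/g was decay- and tail-residual-corrected against F-18 standards made from the injectate and reported as mean ± SD.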

Rattus norvegicus [2] = assay: Biodistribution of [18F]AFM in rat cerebellum at 120 min postinjection in vivo; assay type: ADME, organism-based; conditions: 2 h; method in brief: as §1
Rattus norvegicus [3] = assay: Biodistribution of [18F]AFM in rat blood at 60 min postinjection in vivo; assay type: ADME, organism-based; conditions: 1 h; method in brief: as §1
Rattus norvegicus [4] = assay: Biodistribution of [18F]-AFM in rat striatum 60 min postinjection in vivo; assay type: ADME, organism-based; conditions: 1 h
Method in brief: (§2)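 Male Sprague-Dawley rats, three per time point, received the F-18 radioligand in saline (~20 µCi per rat at injection) by tail vein. Under CO2 anesthesia they were decapitated at 10, 30, 60, 90 or 120 min. Blood and dissected brain regions were weighed and gamma counted. Activity was decay-corrected, and injected dose was corrected for tail residual activity. Uptake was expressed as %ID/g versus injectate standards, mean ± SD.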

Rattus norvegicus [5] = assay: Biodistribution of [18F]AFM in rat thalamus at 120 min postinjection in vivo; assay type: ADME, organism-based; conditions: 2 h
Rattus norvegicus [6] = assay: Biodistribution of [18F]AFM in rat thalamus at 10 min postinjection in vivo; assay type: ADME, organism-based
Rattus norvegicus [7] = assay: Biodistribution of [18F]AFM in rat cerebellum at 60 min postinjection in vivo; assay type: ADME, organism-based; conditions: 1 h; method in brief: as §1
Rattus norvegicus [8] = assay: Biodistribution of [18F]AFM in rat frontal cortex at 120 min postinjection in vivo; assay type: ADME, organism-based; conditions: 2 h; method in brief: as §1
Rattus norvegicus [9] = assay: Biodistribution of [18F]-AFM in rat thalamus at 30 min postinjection in vivo; assay type: ADME, organism-based; conditions: 0.5 h; method in brief: as §2
Rattus norvegicus [10] = assay: Biodistribution of [18F]AFM in rat frontal cortex at 60 min postinjection in vivo; assay type: ADME, organism-based; conditions: 1 h; method in brief: as §1
Rattus norvegicus [11] = assay: Biodistribution of [18F]AFM in rat thalamus at 90 min postinjection in vivo; assay type: ADME, organism-based; conditions: 1.5 h
Rattus norvegicus [12] = assay: Biodistribution of [18F]AFM in rat hypothalamus at 90 min postinjection in vivo; assay type: ADME, organism-based; conditions: 1.5 h
Method in brief: (§3)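 Male Sprague-Dawley rats, three per group, given about 20 µCi of F-18 radioligand in saline by tail vein. Sacrificed by decapitation after CO₂ anaesthesia at 10, 30, 60, 90 or 120 min. Brain regions and blood removed, weighed and gamma-counted. %ID was decay-corrected and corrected for residual tail activity against F-18 standards, then converted to %ID/g; mean ± SD.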

Rattus norvegicus [13] = assay: Biodistribution of [18F]AFM in rat frontal cortex at 30 min postinjection in vivo; assay type: ADME, organism-based; conditions: 0.5 h; method in brief: as §1
Rattus norvegicus [14] = assay: Biodistribution of [18F]AFM in rat blood at 90 min postinjection in vivo; assay type: ADME, organism-based; conditions: 1.5 h; method in brief: as §1
Rattus norvegicus [15] = assay: Biodistribution of [18F]AFM in rat blood at 10 min postinjection in vivo; assay type: ADME, organism-based; method in brief: as §1
Rattus norvegicus [16] = assay: Biodistribution of [18F]AFM in rat hypothalamus at 30 min postinjection in vivo; assay type: ADME, organism-based; conditions: 0.5 h; method in brief: as §3
Rattus norvegicus [17] = assay: Biodistribution of [18F]AFM in rat hypothalamus at 10 min postinjection in vivo; assay type: ADME, organism-based; method in brief: as §3
Rattus norvegicus [18] = assay: Biodistribution of [18F]AFM in rat hypothalamus at 60 min postinjection in vivo; assay type: ADME, organism-based; conditions: 1 h; method in brief: as §3
Rattus norvegicus [19] = organism: Rattus norvegicus; assay: Specific binding of [18F]AFA in thalamus of rat pretreated with compound 7d; n=3; assay type: functional
Rattus norvegicus [20] = assay: Biodistribution of [18F]AFM in rat blood at 30 min postinjection in vivo; assay type: ADME, organism-based; conditions: 0.5 h; method in brief: as §1
Rattus norvegicus [21] = assay: Biodistribution of [18F]AFM in rat hippocampus at 30 min postinjection in vivo; assay type: ADME, organism-based; conditions: 0.5 h; method in brief: as §1
Rattus norvegicus [22] = assay: Biodistribution of [18F]-AFM in rat striatum at 120 min postinjection in vivo; assay type: ADME, organism-based; conditions: 2 h; method in brief: as §2
Rattus norvegicus [23] = assay: Biodistribution of [18F]-AFM in rat cerebellum at 10 min postinjection in vivo; assay type: ADME, organism-based; method in brief: as §2
Rattus norvegicus [24] = assay: Biodistribution of [18F]AFM in rat blood at 120 min postinjection in vivo; assay type: ADME, organism-based; conditions: 2 h; method in brief: as §1
Rattus norvegicus [25] = organism: Rattus norvegicus; assay: Specific binding of [18F]AFA in frontal cortex of rat pretreated with compound 7d; n=3; assay type: functional
Rattus norvegicus [26] = assay: Biodistribution of [18F]-AFM in rat striatum at 30 min postinjection in vivo; assay type: ADME, organism-based; conditions: 0.5 h; method in brief: as §2
Rattus norvegicus [27] = assay: Biodistribution of [18F]AFM in rat hypothalamus at 120 min postinjection in vivo; assay type: ADME, organism-based; conditions: 2 h; method in brief: as §3
Rattus norvegicus [28] = organism: Rattus norvegicus; assay: Specific binding of [18F]AFA in striatum of rat pretreated with compound 7d; n=3; assay type: functional
Rattus norvegicus [29] = assay: Biodistribution of [18F]AFM in rat hippocampus at 10 min postinjection in vivo; assay type: ADME, organism-based; method in brief: as §1
Rattus norvegicus [30] = assay: Biodistribution of [18F]AFM in rat thalamus at 60 min postinjection in vivo; assay type: ADME, organism-based; conditions: 1 h
Rattus norvegicus [31] = assay: Biodistribution of [18F]AFM in rat hippocampus at 120 min postinjection in vivo; assay type: ADME, organism-based; conditions: 2 h; method in brief: as §1
Rattus norvegicus [32] = assay: Biodistribution of [18F]AFM in rat striatum at 90 min postinjection in vivo; assay type: ADME, organism-based; conditions: 1.5 h
Method in brief: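 Male Sprague-Dawley rats (three per group) received ~20 µCi of the F-18-labeled ligand in saline by tail vein. They were anesthetized with CO₂ and decapitated at 10, 30, 60, 90 and 120 min. Striatum and other regions were weighed and gamma-counted. Values are decay- and tail-corrected %ID/g against standards made from the injection solution, reported as mean ± SD.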

Rattus norvegicus [33] = assay: Biodistribution of [18F]AFM in rat frontal cortex at 10 min postinjection in vivo; assay type: ADME, organism-based; method in brief: as §1
Rattus norvegicus [34] = organism: Rattus norvegicus; assay: Specific binding of [18F]-AFA in hippocampus of rat pretreated with compound 7d; n=3; assay type: functional
Rattus norvegicus [35] = assay: Biodistribution of [18F]AFM in rat frontal cortex at 90 min postinjection in vivo; assay type: ADME, organism-based; conditions: 1.5 h; method in brief: as §1
Rattus norvegicus [36] = assay: Biodistribution of [18F]AFM in rat striatum at 10 min postinjection in vivo; assay type: ADME, organism-based; method in brief: as §3
Rattus norvegicus [37] = assay: Biodistribution of [18F]-AFM in rat hippocampus at 60 min postinjection in vivo; assay type: ADME, organism-based; conditions: 1 h; method in brief: as §2
Rattus norvegicus [38] = organism: Rattus norvegicus; assay: Specific binding of [18F]AFA in hypothalamus of rat pretreated with compound 7d; n=3; assay type: functional
Rattus norvegicus [39] = assay: Biodistribution of [18F]AFM in rat cerebellum at 30 min postinjection in vivo; assay type: ADME, organism-based; conditions: 0.5 h; method in brief: as §1
Rattus norvegicus [40] = assay: Biodistribution of [18F]AFM in rat hippocampus at 90 min postinjection in vivo; assay type: ADME, organism-based; conditions: 1.5 h; method in brief: as §3

With `CN(C)Cc1ccccc1Sc1ccc(C[18F])cc1N` the Biodistribution (Rattus norvegicus [1]) was 0.08 %ID/g, the Biodistribution (Rattus norvegicus [2]) was 0.07 %ID/g and the Biodistribution (Rattus norvegicus [3]) was 0.1 %ID/g. For the same compound, the Biodistribution (Rattus norvegicus [4]) was 0.57 %ID/g, the Biodistribution (Rattus norvegicus [5]) was 0.56 %ID/g and the Biodistribution (Rattus norvegicus [6]) was 0.72 %ID/g. The Biodistribution (Rattus norvegicus [7]) was 0.13 %ID/g, the Biodistribution (Rattus norvegicus [8]) was 0.38 %ID/g and the Biodistribution (Rattus norvegicus [9]) was 0.88 %ID/g. It also gave a Biodistribution (Rattus norvegicus [10]) of 0.71 %ID/g, a Biodistribution (Rattus norvegicus [11]) of 0.5 %ID/g and a Biodistribution (Rattus norvegicus [12]) of 0.58 %ID/g. The Biodistribution (Rattus norvegicus [13]) was 0.99 %ID/g, the Biodistribution (Rattus norvegicus [14]) was 0.08 %ID/g and the Biodistribution (Rattus norvegicus [15]) was 0.37 %ID/g. For the same compound, the Biodistribution (Rattus norvegicus [16]) was 0.82 %ID/g, the Biodistribution (Rattus norvegicus [17]) was 0.7 %ID/g and the Biodistribution (Rattus norvegicus [18]) was 0.71 %ID/g. It also gave a Specific binding (Rattus norvegicus [19]) of 0.85 %ID/g, a Biodistribution (Rattus norvegicus [20]) of 0.18 %ID/g and a Biodistribution (Rattus norvegicus [21]) of 0.64 %ID/g. It also gave a Biodistribution (Rattus norvegicus [22]) of 0.42 %ID/g, a Biodistribution (Rattus norvegicus [23]) of 0.33 %ID/g and a Biodistribution (Rattus norvegicus [24]) of 0.04 %ID/g. It also gave a Specific binding (Rattus norvegicus [25]) of 0.31 %ID/g, a Biodistribution (Rattus norvegicus [26]) of 0.83 %ID/g and a Biodistribution (Rattus norvegicus [27]) of 0.55 %ID/g. It also gave a Specific binding (Rattus norvegicus [28]) of 0.53, a Biodistribution (Rattus norvegicus [29]) of 0.51 %ID/g and a Biodistribution (Rattus norvegicus [30]) of 0.67 %ID/g. For the same compound, the Biodistribution (Rattus norvegicus [31]) was 0.28 %ID/g, the Biodistribution (Rattus norvegicus [32]) was 0.45 %ID/g and the Biodistribution (Rattus norvegicus [33]) was 0.82 %ID/g. The Specific binding (Rattus norvegicus [34]) was 0.45 %ID/g, the Biodistribution (Rattus norvegicus [35]) was 0.52 %ID/g and the Biodistribution (Rattus norvegicus [36]) was 0.69 %ID/g. It also gave a Biodistribution (Rattus norvegicus [37]) of 0.45 %ID/g, a Specific binding (Rattus norvegicus [38]) of 0.84 and a Biodistribution (Rattus norvegicus [39]) of 0.23 %ID/g. The Biodistribution (Rattus norvegicus [40]) was 0.36 %ID/g.
